From paper PMC4161282 (Bioconjugate chemistry, 2013)
Values after ≈ are worked out from the molar mass of the structure shown. Values joined by “and” are separate entries in the source; they are usually repeats but may differ in a detail not shown here. Equal values may be shown once.

Columns and labels:
[1] = Catalyst screening: oxime ligation of citral with aminooxy-dansyl 1; conditions: catalyst 25 mM; for kobs/kobs(aniline) / kobs / t1/2: citral 50 µM; for kobs/kobs(aniline) / t1/2: 1 100 µM; for kobs: aminooxy-dansyl 1 100 µM, PB pH 7.0, rt; for catalytic efficiency compared with aniline: screening
[2] = Approximate solubility in phosphate buffer; conditions: for solubility: phosphate buffer, pH 7, aqueous buffer
Aldehyde-GFP 4a = Aldehyde-GFP 4a (Aequorea victoria, UniProt P42212); experiment: Immobilization of aldehyde-GFP 4a from crude cell lysate onto hydrazide beads; conditions: catalyst 100 mM
GFP-aldehyde 4a = GFP-aldehyde 4a (Aequorea victoria, UniProt P42212); experiment: Kinetic analysis of protein labeling via oxime ligation; conditions: catalyst 100 mM, 4a 10 µM, 1 50 µM
immobilized GFP = immobilized GFP (Aequorea victoria, UniProt P42212); experiment: Kinetic analysis of hydrazone-oxime exchange; conditions: catalyst 100 mM, aminooxy fluorophore 5 1 mM
[3] = Effect of catalyst concentration on kobs, oxime ligation of citral with 1; conditions: citral 30 µM, 1 100 µM
[4] = Kinetic analysis of oxime ligation between 2-pentanone and aminooxy-dansyl 1; conditions: for kobs: 2-pentanone 5.0 mM, 1 150 µM; for kobs/kobs(aniline): vs 100 mM aniline
DHFR^2 M174pAcF = experiment: PEGylation of ketone-containing protein with aminooxy-PEG 12; conditions: catalyst 100 mM, protein 7 µM, aminooxy-PEG 5 mM, pH 7, rt
aldehyde-CNTF 9 = target: T1, aldehyde-CNTF 9 (Homo sapiens, UniProt P26441); experiment: Rate analysis of coupling between aldehyde-CNTF 9 and aminooxy 5; conditions: catalyst 80 mM, 9 50 µM, 5 600 µM, 5 min
T1 sequence (P26441 1-200): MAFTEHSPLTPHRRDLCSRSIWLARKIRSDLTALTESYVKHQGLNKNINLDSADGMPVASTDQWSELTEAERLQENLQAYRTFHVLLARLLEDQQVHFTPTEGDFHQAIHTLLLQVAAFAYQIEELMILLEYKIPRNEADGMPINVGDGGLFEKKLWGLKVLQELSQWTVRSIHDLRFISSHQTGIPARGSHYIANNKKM
How it was run: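 Run at rt and started by adding aldehyde-bearing CNTF (stock 60 µM in 50 mM Tris-HCl, pH 7.5). Aliquots were taken every 5 min into SDS loading buffer and flash-frozen in liquid nitrogen. Samples were heated at 98 °C for 4 min, then analysed by SDS-PAGE.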

[5] = phosphate buffer (0.1 M), pH 7.0, rt

| Structure (SMILES) | kobs/kobs(aniline) [1] | kobs [1] [M⁻¹ s⁻¹] | catalytic efficiency compared with aniline [1] | kobs ([3]; catalyst 25 mM) [M⁻¹ s⁻¹] | kobs/[cat.] ([3]; catalyst 25 mM) [ms^−1 M^−2] | kobs ([3]; catalyst 35 mM) [M⁻¹ s⁻¹] | kobs/[cat.] ([3]; catalyst 35 mM) [ms^−1 M^−2] | kobs ([3]; catalyst 42 mM) [M⁻¹ s⁻¹] | kobs/[cat.] ([3]; catalyst 42 mM) [ms^−1 M^−2] | kobs/[cat.] ([3]; catalyst 50 mM) [ms^−1 M^−2] | Approximate Solubility [2, 5] | t1/2 [1] [min] | further results |
| --- | --- | --- | --- | --- | --- | --- | --- | --- | --- | --- | --- | --- | --- |
| Nc1cccc(O)c1 [m-Aminophenol, m-aminophenol] | 0.98 | 23.9 ± 0.5 |  |  |  |  |  |  |  |  |  |  |  |
| Nc1ccccc1C(=O)O [o-Aminobenzoic acid, o-aminobenzoic acid] | 1.01 | 24.8 ± 0.8 | equal to or less efficient than aniline |  |  |  |  |  |  |  |  |  | solubility [2]: > 2000 mM |
| Nc1ccccc1 [Aniline, aniline, reference compound] |  | 24.4 ± 0.5 |  | 24.3 ± 0.2 | 0.97 | 33.5 ± 0.2 | 0.96 | 36.9 ± 0.3 | 0.88 | 0.97 | 100 mM |  | time to complete immobilization (Aldehyde-GFP 4a): less than 45 min; extent of reaction (labeling) in about 90 s (GFP-aldehyde 4a): < 7%; kobs (GFP-aldehyde 4a): 10.3 M⁻¹ s⁻¹; kobs of immobilized protein release (immobilized GFP): 0.0159 h⁻¹; kobs ([3]; catalyst 50 mM): 48.6 ± 0.2 M⁻¹ s⁻¹; kobs ([3]; catalyst 50 mM, listed as aniline): 48.9 M⁻¹ s⁻¹ and 48.6 M⁻¹ s⁻¹; kobs ([4]; catalyst 100 mM): 0.082 M⁻¹ s⁻¹ and 0.082 ± 0.0007 M⁻¹ s⁻¹; solubility ([2]; Approximate Solubility, phosphate buffer (0.1 M), pH 7.0, rt): ~100 mM (≈ 9310 µg/mL); effect on PEGylation reaction rate (DHFR^2 M174pAcF): did not have a significant effect on the reaction rate |
| Nc1ccccc1N [o-Phenylene-diamine, o-phenylenediamine] | 0.74 | 18.1 ± 0.3 | equal to or less efficient than aniline |  |  |  |  |  |  |  | very soluble (>1 M) | 7.47 |  |
| Nc1ccc(N)cc1 [p-Phenylene-diamine, p-phenylenediamine] | 1.20 | 29.2 ± 0.7 | more efficient compared with aniline |  |  |  |  |  |  |  | very soluble (>1 M) | 4.63 |  |
| Nc1cccc(N)c1 [m-Phenylene-diamine, m-phenylenediamine] |  |  |  | 38.7 ± 0.1 | 1.55 | 58.3 ± 0.3 | 1.66 | 65.6 ± 0.6 | 1.56 | 1.56 |  |  | extent of protein labeling (Coomassie gel) (aldehyde-CNTF 9): almost all of the protein was labeled; kobs ([3]; catalyst 50 mM, listed as mPDA): 78.2 ± 0.7 M⁻¹ s⁻¹; kobs ([4]; catalyst 100 mM, listed as mPDA): 0.20 ± 0.0016 M⁻¹ s⁻¹; kobs/kobs(aniline) ([4]; catalyst 100 mM): 2.41; kobs ([4]; catalyst 300 mM): 0.36 ± 0.0042 M⁻¹ s⁻¹; kobs/kobs(aniline) ([4]; catalyst 300 mM): 4.45; kobs ([4]; catalyst 500 mM): 0.73 ± 0.0071 M⁻¹ s⁻¹; kobs/kobs(aniline) ([4]; catalyst 500 mM): 8.89; kobs ([4]; catalyst 700 mM): 1.17 ± 0.013 M⁻¹ s⁻¹; kobs/kobs(aniline) ([4]; catalyst 700 mM): 14.3; kobs ([4]; catalyst 900 mM): 1.69 ± 0.022 M⁻¹ s⁻¹; kobs/kobs(aniline) ([4]; catalyst 900 mM): 20.7 |
